Compound activity as filed in PubChem.
The list is not random: actives were taken first. Their share in the collection is about 2.3%.
TRPC4 PAM – positive allosteric modulators of TRPC4, primary screen, cell-based, mouse TRPC4beta, HEK293 mu-opioid, Fluo-4 calcium; DAMGO EC20, Fluo-4 Ca2+ flux; stronger effect = higher value; 310,000 tested, 0.42% active; B-score at 10 µM;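 active = B-score of calcium response area above 5 SD of library B-scores, with initial fluorescence ratio within 5 SD of library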;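 also: B-score of integrated fluorescence ratio over time as area under calcium response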
TRPC6 inhibitor – mouse TRPC6 channel inhibitors, primary screen, cell-based, HEK293, membrane potential dye | ACh-evoked depolarization; stronger effect = lower value | B-score at 10 µM | 310,000 tested, 1.1% active;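 active = B-score under library mean minus 3 SD, initial fluorescence not abnormally high, positive integrated signal ratio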;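 also: B-score derived from integrated fluorescence ratio over the kinetic read; more negative B-score means stronger inhibition of depolarization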
TRPC4 block – inhibitors of mouse TRPC4 channel, primary screen, Fluo4 calcium, HEK293 TRPC4beta/mu-opioid cells; Short transient receptor potential channel 4 (Mus musculus), Q9QUQ5; DAMGO-evoked Fluo4 calcium flux; stronger effect = lower value; B-score at 10 µM; 300,000 tested, 0.39% active;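 active = B-score over 3 SD under the library average, no early fluorescence shift, positive overall ratio signal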
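Signal: kinetic Fluo4 fluorescence imaging of calcium influx. Material: stable TRPC4beta/mu-opioid receptor HEK293 cells. Probe or stimulus: DAMGO in two steps, submaximal then maximal.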
TRPC6 activator – mouse TRPC6 channel activators, primary screen, cell-based, HEK293, membrane potential dye; HEK293-TRPC6 membrane potential dye fluorescence; stronger effect = higher value; B-score at 10 µM; 310,000 tested, 0.13% active; AID 2550, 2010;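 active = B-score of the integrated fluorescence ratio above library mean plus 3 SD, and starting fluorescence ratio within library mean plus 5 SD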;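 also: higher score means more depolarization so channel activation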
TRPC4 agonist – activators of mouse TRPC4 channel, primary screen, Fluo4 calcium, HEK293 TRPC4beta/mu-opioid cells | AID 2237, 2010 | Short transient receptor potential channel 4 (Mus musculus), Q9QUQ5 | B-score at 10 µM | Fluo4 calcium fluorescence; stronger effect = higher value | 310,000 tested, 0.49% active;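 active = B-score above 5 SD of library B-scores, and initial fluorescence ratio not above library mean plus 5 SD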;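 also: positive B-score marks a calcium rise read as TRPC4 activation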
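Test system: HEK293 cells stably co-expressing mouse TRPC4beta and mu-opioid receptor | Schedule: Fluo4 dye loading 45 min at room temperature, 110 s recording | Measured by: Kinetic Fluo4 calcium fluorescence, 5 s baseline at 1 Hz | Evaluation: B score of integrated ratio | Controls: Buffer (low) and maximal DAMGO (high)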
The depositor's hits bear a star; i = inactive.

SMILES	TRPC4 PAM	TRPC6 inhibitor	TRPC4 block	TRPC6 activator	TRPC4 agonist
Cc1nc2nc(-c3ccc(Cl)cc3)nn2c(C)c1Cl	i	i	i	i	i
Cc1cccc(C)c1OCCCCN1CCNCC1	i	i	i	i	i
CC(=O)OCCCN1C(=O)c2cccc3cc(Br)cc(c23)C1=O	i	i	-6*	i	i
O=C(Nc1ccc2c(c1)CCC2)c1ccc(Cl)nc1	i	i	-6*	i	i
COc1ccc(NS(=O)(=O)c2cc(C(=O)N3CCN(C/C=C/c4ccccc4)CC3)ccc2C)cc1	i	i	i	i	i
C/C(=N\NC(=O)c1nnn(-c2nonc2N)c1-c1ccc2c(c1)OCO2)c1cccs1	i	i	i	i	i
CN(CCc1ccccn1)c1ccc([N+](=O)[O-])cn1	i	i	i	i	189*
CCCCN(CC)CCCNC(=O)c1ccc(CS(=O)(=O)c2ccccc2C)o1	i	i	i	i	68*
Cc1ccc(CNC(=O)COC(=O)CCC(=O)c2cccs2)cc1	i	i	i	i	i
CCc1ccc(NC(=O)c2cnccn2)cc1	i	i	i	i	i
COc1cc(S(=O)(=O)NCc2ccccc2)ccc1Br	i	i	i	i	i
Cc1cccc(OCCn2ccnc2)c1	i	i	i	i	i
CCC1=NN(C(=O)c2ccc(Cl)cc2)C(O)(c2ccccc2)C1 (stereo not drawn)	i	i	i	i	i
c1ccc(-n2cc(CNCCc3cscn3)c(-c3ccc4c(c3)OCO4)n2)cc1	i	i	i	i	46*
NC(=O)CCn1c(C(=O)c2cc(Cl)c(N)c(Cl)c2)c2ccccc2[n+]1[O-]	i	i	i	i	i
CS(=O)(=O)c1sc(C#N)c2c1C(=O)CC(c1ccccc1)C2 (stereo not drawn)	i	i	i	i	i
C=CCN1C(=S)CC(c2ccccc2)=Nc2ccccc21	i	i	i	i	i
CSc1cccc(NC(=O)N2CCN(C)CC2)c1	28*	i	i	i	i
CC(C)NC(=O)c1cc2ccccc2o1	i	i	i	i	i
Cc1ccc(Cl)cc1NC(=O)CNCC(c1ccccc1)N(C)C (stereo not drawn)	i	i	i	i	118*
Cc1ccc(CS(=O)(=O)CCC(=O)NCCC2=CCCCC2)cc1	17*	i	i	i	i
Cc1ccc(C(C)NC(=S)NC2CCCCC2)c(C)c1 (stereo not drawn)	i	i	i	i	i
CCN(CC)c1nc(N2CCOCC2)nc2ccccc12	i	i	-6*	i	i
Cc1ccccc1C(=O)NNC(=S)NC(=O)c1cccs1	i	i	i	i	159*
Cc1ccc(Nc2ccc(S(=O)(=O)N3CCOCC3)cc2[N+](=O)[O-])cc1C	18*	i	i	i	i
SMILES	TRPC4 PAM	TRPC6 inhibitor	TRPC4 block	TRPC6 activator	TRPC4 agonist
COCc1ccc(CN2CCCC(CO)(Cc3ccccc3C)C2)o1 (stereo not drawn)	i	i	i	i	i
O=C(Cc1ccc(Br)cc1)NC1CCN(Cc2ccccc2)CC1	12*	i	i	i	i
CNC(=S)NNC(=O)c1cccn(Cc2cccc(Cl)c2)c1=O	13*	i	i	i	i
NCCCNC(=O)c1cc2ccccc2[nH]1	i	i	i	i	106*
CCc1ccc2nc3n[nH]c(N)c3cc2c1	i	i	i	i	68*
FC(F)Sc1ccc(-n2cc(-c3ccccc3)[n+]3c2CCC3)cc1	i	i	i	i	i
CC1=NN(C(=O)COc2ccc(C)c(C)c2)C(O)(c2ccc(Cl)cc2)C1 (stereo not drawn)	22*	i	i	i	i
COC(=O)c1nn(-c2ccc(OC)cc2)ccc1=O	i	i	i	i	i
OCCC1CN(Cc2ccc(F)cc2)CCN1CCc1ccccc1 (stereo not drawn)	i	i	i	i	i
Cc1cccc(NC(=S)N2CCN(S(=O)(=O)c3ccc(F)cc3)CC2)c1	i	i	i	i	i
Cc1noc(C)c1S(=O)(=O)N1CCC(C(=O)NCCCN2CC(C)CC(C)C2)CC1 (stereo not drawn)	i	i	i	i	111*
CCC[N+]1(CC#CC(O)(c2ccccc2)C2CCCCC2)CCCCC1 (stereo not drawn)	i	i	i	i	i
O=C(CCNS(=O)(=O)c1ccc(OC(F)(F)F)cc1)N1CCN(C/C=C/c2ccccc2)CC1	i	i	i	i	i
C/C(CC(=O)NC(C)(C)C)=N\NC(=O)COc1ccc(C)cc1Br	11*	i	i	i	i
Cc1cccc(NS(=O)(=O)c2ccc(C(=O)NCC(c3ccccc3)N(C)C)cc2)c1C (stereo not drawn)	i	i	i	i	i
O=C(Nc1ccc2oc(=O)ccc2c1)c1cc2ccccc2o1	i	i	i	i	i
CC1CC(C)CN(CCCNC(=O)CCC(=O)N2CC(C)Oc3ccccc32)C1 (stereo not drawn)	i	i	i	i	53*
CCCCn1c(N)c(N(CC(C)C)C(=O)c2cccc(OCc3ccccc3)c2)c(=O)[nH]c1=O	i	i	i	i	i
Cc1cc(NC(=O)COc2ccc(C(C)(C)C)cc2)no1	i	i	i	i	i
Cn1cc(-c2nc3ccccc3[nH]2)c2ccccc21	i	i	-6*	i	i
CCN(CC)CCn1c2ccccc2c2n[nH]c(=S)nc21	i	i	i	i	63*
CC(C)(C)SCCNC(=O)c1ccc(CN2CCc3ccccc3C2)cc1	i	i	i	i	i
CCOC(=O)C1(CC2CC2)CCN(Cc2ccc3cccc(F)c3n2)CC1	i	i	-8*	i	45*
CN(C)S(=O)(=O)N1CCN(c2ccc([N+](=O)[O-])c(NC3CC3)c2)CC1	10*	i	i	i	i
